Experimental data published in publication PMC4969713 (Journal of Alzheimer's Disease, 2016).
Counter-ions that a name gives are not always drawn.

Experiments:
5-HT2A receptor = 5-HT2A receptor (Homo sapiens, UniProt P28223); assay: Radioligand binding competition, 5-HT2A
Dopaminergic receptors = assay: Radioligand competition, dopaminergic receptors; assay type: binding; conditions: compared to the 5-HT7 receptor
dopamine transporter = dopamine transporter (Homo sapiens, UniProt Q01959); assay: Target panel binding, dopamine transporter
muscarinic M2 receptor = muscarinic M2 receptor (Homo sapiens, UniProt P08172); assay: Target panel binding, muscarinic M2
[1] = target: human recombinant H2 receptors (Homo sapiens, UniProt P25021); assay: Amthamine-induced cAMP accumulation in CHO-K1 cells; assay type: cell-based
How it was run: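 CHO-K1 cells exogenously expressing recombinant human H2 receptor were stimulated with 50 nM amthamine. Intracellular cAMP accumulation was registered, and blockade of this response by test compound was measured.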

[2] = Stability in human blood plasma; assay type: in vitro ADME; conditions: 30-min incubation, room temperature
P-glycoprotein = P-glycoprotein (Homo sapiens, UniProt P08183); assay: Pgp-Glo ATPase assay; assay type: biochemical
How it was run: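 P-glycoprotein ATPase activity was measured with the Pgp-Glo assay system per the manufacturer's protocol. Orthovanadate-sensitive activity was determined in the presence of test compound.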

CYP2C8 = CYP2C8 (Homo sapiens, UniProt P10632); assay: Metabolism by recombinant CYP2C8; assay type: in vitro ADME
[3] = Brain/plasma/CSF distribution in Sprague Dawley rats; assay type: in vivo
male Long Evans rats = assay: Geller-Seifter conflict test; assay type: in vivo; conditions: IV, 5 min before test
How it was run: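 Male Long Evans rats were food-deprived for 24 h, with at least 5 per group. Test compound was given IV via tail vein 5 min before testing. The test ran two 30-min sessions, unpunished and punished (conflict), with lever presses counted. Results were expressed as relative change versus the vehicle group.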

BALB/c mice [4] = assay: Tail suspension test; assay type: in vivo; conditions: AVN-101 0.05 mg/kg IP once daily for 4 days
How it was run: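 Test compound dissolved in saline, injected IP into BALB/c mice once daily for 4 days, last injection 5 min before tail suspension; vehicle (saline) controls; fluoxetine and desipramine 15 mg/kg IP as positive controls, last dose 30 min before test. Immobility measured; at least 8 animals per group; Student t-test.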

BALB/c mice [5] = assay: Passive avoidance, MK-801-induced amnesia, mice; assay type: in vivo
BALB/c mice [6] = assay: Morris water maze, scopolamine-induced amnesia; assay type: in vivo; conditions: IP; AVN-101 0.2 mg/kg; Tacrine 3 mg/kg; donepezil 1 mg/kg; scopolamine 1.5 mg/kg
How it was run: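 Scopolamine-induced amnesia model in male BALB/c mice. Read-out was time spent in the quadrant where the escape platform had been during the two preceding training days, reported as mean ± SE.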

male BALB/c mice = assay: Novel object recognition, MK-801-induced; assay type: in vivo; conditions: 0.2 mg/kg MK-801; memantine 10 mg/kg; SB-742457 0.2 or 1.0 mg/kg
How it was run: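 All drugs were dissolved in saline and given IP; control animals received saline vehicle. Each group had at least 8 male BALB/c mice. Read-out was novel object recognition index, reported as mean ± SE.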

male SHK mice = assay: Apomorphine-induced disruption of pre-pulse inhibition; assay type: in vivo; conditions: IP
How it was run: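 Male SHK mice received apomorphine as the pro-psychotic agent to disrupt pre-pulse inhibition. Groups: untreated control, apomorphine alone, haloperidol 1 mg/kg as positive control, and test compound at several doses. Groups were compared with the apomorphine-only group by Student test.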

Wistar rats = assay: 180 days toxicity, rats; assay type: in vivo
[7] = tested on: rhesus macaques (Macaca Mulatta); assay: 30 days toxicity, monkeys; assay type: in vivo; conditions: 5 mg/kg PO daily
hNav1.5 = hNav1.5 (Homo sapiens, UniProt Q14524); assay: Cardiac channel inhibition, hNav1.5; assay type: cell-based
hKvLQT1-hminK (IKs) = hKvLQT1-hminK (IKs) (Homo sapiens, UniProt P51787); assay: Cardiac channel inhibition, IKs; assay type: cell-based
[8] = tested on: Salmonella typhimurium strains: TA98, TA1535, and TA1537; assay: Ames MPF test; assay type: cell-based; conditions: AVN-101 highest concentration 50μM
How it was run: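 Run per kit manual in the Ames MPF fluctuation format with histidine-dependent strains TA98, TA1535 and TA1537. Test compound reached a highest concentration of 50 μM. Strain-specific positive controls: 4-nitro-o-phenylenediamine 15 μg/mL (TA98), sodium azide 2 μg/mL (TA1535), 9-aminoacridine 50 μg/mL (TA1537). Reverse mutation rate recorded.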

healthy volunteers = assay: Phase I tolerability, healthy volunteers; assay type: in vivo, human
How it was run: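 Healthy volunteers received single oral doses. Venous blood was drawn through an IV catheter before dosing and at several time points after. Urine was collected before dosing and at 4 h and 24 h after. Systolic and diastolic pressure and heart rate were monitored.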

[9] = Phase I pharmacokinetics, single PO dose; assay type: in vivo, human; conditions: human, blood, po
[10] = Sprague Dawley, rat, CSF, iv, 2 mg/kg
[11] = Sprague Dawley, rat, brain, iv, 2 mg/kg
[12] = Sprague Dawley, rat, plasma, iv, 2 mg/kg
[13] = read-out: % Inhibition at 31.6μM

Chain of P-glycoprotein (P08183 whole entry): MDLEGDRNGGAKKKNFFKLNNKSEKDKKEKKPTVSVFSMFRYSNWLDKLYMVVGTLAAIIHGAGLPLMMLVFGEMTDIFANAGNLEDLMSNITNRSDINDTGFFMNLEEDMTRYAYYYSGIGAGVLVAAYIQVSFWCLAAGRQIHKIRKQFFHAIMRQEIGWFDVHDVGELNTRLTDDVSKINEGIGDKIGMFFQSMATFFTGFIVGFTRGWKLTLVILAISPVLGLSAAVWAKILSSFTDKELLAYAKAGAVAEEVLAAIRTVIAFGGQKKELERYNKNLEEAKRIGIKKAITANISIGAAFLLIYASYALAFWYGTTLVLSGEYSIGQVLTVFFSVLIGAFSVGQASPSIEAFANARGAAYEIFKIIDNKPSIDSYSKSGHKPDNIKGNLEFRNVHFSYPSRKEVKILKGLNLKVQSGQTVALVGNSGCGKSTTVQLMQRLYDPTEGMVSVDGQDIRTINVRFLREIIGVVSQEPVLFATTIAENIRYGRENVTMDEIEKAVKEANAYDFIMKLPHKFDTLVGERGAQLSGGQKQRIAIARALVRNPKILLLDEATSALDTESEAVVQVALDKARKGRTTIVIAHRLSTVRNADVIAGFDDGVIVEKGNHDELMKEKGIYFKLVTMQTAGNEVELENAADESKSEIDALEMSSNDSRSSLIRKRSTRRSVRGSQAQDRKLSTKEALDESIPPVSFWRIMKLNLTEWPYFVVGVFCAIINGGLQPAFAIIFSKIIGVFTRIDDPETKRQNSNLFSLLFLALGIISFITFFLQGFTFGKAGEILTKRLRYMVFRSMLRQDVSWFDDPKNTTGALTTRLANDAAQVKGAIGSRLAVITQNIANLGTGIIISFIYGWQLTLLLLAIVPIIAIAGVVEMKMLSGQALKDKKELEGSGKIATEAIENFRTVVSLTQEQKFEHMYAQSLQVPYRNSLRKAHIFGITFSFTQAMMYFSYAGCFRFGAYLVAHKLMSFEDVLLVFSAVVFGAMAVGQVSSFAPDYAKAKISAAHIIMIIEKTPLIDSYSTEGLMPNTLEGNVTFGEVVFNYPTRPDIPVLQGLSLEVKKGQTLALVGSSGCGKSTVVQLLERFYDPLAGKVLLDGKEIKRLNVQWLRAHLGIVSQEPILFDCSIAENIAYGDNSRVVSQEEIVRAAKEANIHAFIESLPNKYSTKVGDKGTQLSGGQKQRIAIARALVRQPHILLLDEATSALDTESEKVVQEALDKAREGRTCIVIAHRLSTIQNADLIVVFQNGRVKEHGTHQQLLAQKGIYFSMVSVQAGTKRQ
Chain of hKvLQT1-hminK (IKs) (P51787 whole entry): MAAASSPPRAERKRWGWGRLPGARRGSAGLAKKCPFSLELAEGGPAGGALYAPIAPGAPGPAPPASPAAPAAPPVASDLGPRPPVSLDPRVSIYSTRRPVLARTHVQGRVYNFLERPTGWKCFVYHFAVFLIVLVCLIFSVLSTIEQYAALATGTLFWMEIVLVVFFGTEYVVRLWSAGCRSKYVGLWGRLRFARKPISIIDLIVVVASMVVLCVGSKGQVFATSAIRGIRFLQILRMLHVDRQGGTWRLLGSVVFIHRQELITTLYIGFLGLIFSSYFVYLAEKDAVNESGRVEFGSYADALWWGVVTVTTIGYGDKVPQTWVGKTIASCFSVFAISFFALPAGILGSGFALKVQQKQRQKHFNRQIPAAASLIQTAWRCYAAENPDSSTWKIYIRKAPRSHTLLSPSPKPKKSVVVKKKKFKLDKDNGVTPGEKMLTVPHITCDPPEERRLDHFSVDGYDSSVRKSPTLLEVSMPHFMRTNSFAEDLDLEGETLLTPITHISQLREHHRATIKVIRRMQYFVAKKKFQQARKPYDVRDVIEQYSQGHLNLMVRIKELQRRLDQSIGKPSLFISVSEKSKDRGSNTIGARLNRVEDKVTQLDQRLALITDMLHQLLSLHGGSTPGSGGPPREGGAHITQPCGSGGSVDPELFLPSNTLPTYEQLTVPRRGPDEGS
Chain of human recombinant H2 receptors (P25021 whole entry): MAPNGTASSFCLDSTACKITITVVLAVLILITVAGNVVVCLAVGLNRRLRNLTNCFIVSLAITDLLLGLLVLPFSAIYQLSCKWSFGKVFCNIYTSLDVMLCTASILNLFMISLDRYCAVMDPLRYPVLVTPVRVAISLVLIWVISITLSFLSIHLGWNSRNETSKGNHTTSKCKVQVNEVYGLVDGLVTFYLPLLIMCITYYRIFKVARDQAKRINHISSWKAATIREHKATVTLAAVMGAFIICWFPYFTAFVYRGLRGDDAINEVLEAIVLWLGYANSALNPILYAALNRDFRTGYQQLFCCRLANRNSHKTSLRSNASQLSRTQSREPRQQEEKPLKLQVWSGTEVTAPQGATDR
Chain of hNav1.5 (Q14524 whole entry): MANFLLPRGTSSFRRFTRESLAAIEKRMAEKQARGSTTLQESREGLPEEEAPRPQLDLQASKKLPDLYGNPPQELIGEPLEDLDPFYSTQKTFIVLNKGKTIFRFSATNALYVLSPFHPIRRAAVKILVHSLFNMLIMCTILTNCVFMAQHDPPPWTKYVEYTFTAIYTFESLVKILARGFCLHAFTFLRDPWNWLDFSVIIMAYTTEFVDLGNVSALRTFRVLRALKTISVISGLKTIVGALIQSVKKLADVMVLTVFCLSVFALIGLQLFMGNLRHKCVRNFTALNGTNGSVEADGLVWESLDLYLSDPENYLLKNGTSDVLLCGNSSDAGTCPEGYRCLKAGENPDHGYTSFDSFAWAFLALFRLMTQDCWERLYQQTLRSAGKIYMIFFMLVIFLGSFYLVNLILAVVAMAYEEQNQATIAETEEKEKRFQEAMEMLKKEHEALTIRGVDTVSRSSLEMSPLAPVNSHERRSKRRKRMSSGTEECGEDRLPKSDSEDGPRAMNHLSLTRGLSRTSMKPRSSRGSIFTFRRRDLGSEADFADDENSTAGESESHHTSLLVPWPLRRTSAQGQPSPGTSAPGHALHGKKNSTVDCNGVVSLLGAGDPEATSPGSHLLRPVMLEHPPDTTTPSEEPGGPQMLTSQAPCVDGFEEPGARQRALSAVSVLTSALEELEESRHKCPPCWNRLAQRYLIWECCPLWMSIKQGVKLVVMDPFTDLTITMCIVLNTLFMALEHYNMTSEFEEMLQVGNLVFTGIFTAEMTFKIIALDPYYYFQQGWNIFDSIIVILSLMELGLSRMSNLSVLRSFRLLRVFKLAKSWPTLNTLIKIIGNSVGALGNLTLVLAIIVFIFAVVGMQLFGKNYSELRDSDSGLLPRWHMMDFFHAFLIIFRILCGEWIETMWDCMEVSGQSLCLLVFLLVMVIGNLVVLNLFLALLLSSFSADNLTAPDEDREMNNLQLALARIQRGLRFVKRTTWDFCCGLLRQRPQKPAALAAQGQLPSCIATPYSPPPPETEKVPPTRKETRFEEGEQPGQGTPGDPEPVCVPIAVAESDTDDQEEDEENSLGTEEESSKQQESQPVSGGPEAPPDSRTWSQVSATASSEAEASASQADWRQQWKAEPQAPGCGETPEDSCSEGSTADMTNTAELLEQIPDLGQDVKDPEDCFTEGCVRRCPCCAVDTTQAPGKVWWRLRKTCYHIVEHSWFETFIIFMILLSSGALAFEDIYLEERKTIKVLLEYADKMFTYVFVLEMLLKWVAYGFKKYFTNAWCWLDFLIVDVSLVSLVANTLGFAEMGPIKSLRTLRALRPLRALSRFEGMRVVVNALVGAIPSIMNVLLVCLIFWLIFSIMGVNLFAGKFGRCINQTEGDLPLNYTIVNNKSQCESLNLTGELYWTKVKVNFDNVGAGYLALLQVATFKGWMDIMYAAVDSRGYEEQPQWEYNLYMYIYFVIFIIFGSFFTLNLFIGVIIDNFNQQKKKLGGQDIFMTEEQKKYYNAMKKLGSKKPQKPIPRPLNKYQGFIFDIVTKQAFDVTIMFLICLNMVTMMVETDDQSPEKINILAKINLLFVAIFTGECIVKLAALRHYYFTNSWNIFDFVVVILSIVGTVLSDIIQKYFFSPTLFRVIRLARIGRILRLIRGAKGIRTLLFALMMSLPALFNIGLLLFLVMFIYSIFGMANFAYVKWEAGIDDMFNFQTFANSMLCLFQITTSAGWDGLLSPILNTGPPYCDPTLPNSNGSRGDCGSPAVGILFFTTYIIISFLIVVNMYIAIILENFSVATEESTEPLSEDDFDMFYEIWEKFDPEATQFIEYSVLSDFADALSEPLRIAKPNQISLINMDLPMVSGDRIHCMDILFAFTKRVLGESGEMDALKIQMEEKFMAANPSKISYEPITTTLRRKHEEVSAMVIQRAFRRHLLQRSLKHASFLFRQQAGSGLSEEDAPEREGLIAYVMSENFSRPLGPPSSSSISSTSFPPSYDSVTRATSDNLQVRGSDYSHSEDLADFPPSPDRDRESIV
Chain of dopamine transporter (Q01959 whole entry): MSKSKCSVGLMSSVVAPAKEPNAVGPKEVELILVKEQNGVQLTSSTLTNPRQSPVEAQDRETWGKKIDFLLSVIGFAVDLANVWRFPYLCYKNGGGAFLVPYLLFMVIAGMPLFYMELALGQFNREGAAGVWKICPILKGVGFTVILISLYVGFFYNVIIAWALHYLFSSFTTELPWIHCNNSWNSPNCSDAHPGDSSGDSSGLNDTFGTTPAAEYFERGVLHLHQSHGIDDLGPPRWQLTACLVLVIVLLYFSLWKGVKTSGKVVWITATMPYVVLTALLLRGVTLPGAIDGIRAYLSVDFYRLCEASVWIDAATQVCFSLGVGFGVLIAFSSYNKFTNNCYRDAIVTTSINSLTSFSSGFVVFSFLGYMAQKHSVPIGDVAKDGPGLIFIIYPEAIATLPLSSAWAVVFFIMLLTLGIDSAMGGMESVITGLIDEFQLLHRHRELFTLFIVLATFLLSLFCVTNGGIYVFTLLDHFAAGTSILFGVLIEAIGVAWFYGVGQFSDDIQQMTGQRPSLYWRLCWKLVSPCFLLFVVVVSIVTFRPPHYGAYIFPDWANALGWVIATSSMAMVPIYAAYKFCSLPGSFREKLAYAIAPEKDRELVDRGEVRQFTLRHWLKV

For `Cc1ccc2c(c1)c1c(n2CCc2ccccc2)CCN(C)C1` [AVN-101, 2,8-dimethyl-5-penethyl-2,3,4,5-tetra-hydro-1h-pyrido[[4,3-B]]indole hydrochloride], the Ki (5-HT2A receptor) was 0.0012 to 0.002 µM, the affinity (Dopaminergic receptors) was “very low affinity” and the binding (dopamine transporter) was “does not bind”. For the same compound, the binding (muscarinic M2 receptor) was “does not bind”, the receptor activation [1] was “activated neither H1 nor H2 receptors” and the “blockade of agonist-induced cell response” value ([1]; 50 nM amthamine, cAMP accumulation) was “effectively blocked”. The “residual amount of original compound” value [2] was 68%, the EC50 (P-glycoprotein) was roughly 50 µM and the “effect on Pgp ATP-ase activity” value (P-glycoprotein; orthovanadate-sensitive ATPase) was “strong activation”. The remaining at 0.5 h, 2 µM (CYP2C8) was 118%, the “binding to blood cells” value ([3]; IV 2 mg/kg, 5 min after injection) was “low binding capacity” and the Vss_obs ([3]; Plasma, IV 2 mg/kg) was 11.6136 L/kg. It also gave an AUC(0-inf) [3, 10] of 31.7 ng·h/mL, an AUC(0-t) [3, 10] of 25.3 ng·h/mL and a Cmax [3, 10] of 11 ng/mL. The half-life [3, 10] was 1.62 h, the k el [3, 10] was 0.000118 s⁻¹ and the AUC(0-inf) [3, 11] was 8960 ng·h/mL. The AUC(0-t) [3, 11] was 8000 ng·h/mL, the Cmax [3, 11] was 4660 ng/mL and the Tmax [3, 11] was 4.8 min. It also gave a half-life [3, 11] of 1.26 h, a k el [3, 11] of 0.000153 s⁻¹ and an AUC(0-inf) [3, 12] of 522 ng·h/mL. It also gave an AUC(0-t) [3, 12] of 376 ng·h/mL, a C0 [3, 12] of 308 ng/mL and a Cmax [3, 12] of 274 ng/mL. It also gave a Tmax [3, 12] of 4.98 min, a Vd [3, 12] of 13.2 L/kg and a clearance [3, 12] of 63.9 mL/min/kg. The half-life [3, 12] was 2.39 h, the k el [3, 12] was 8e-05 s⁻¹ and the “activity during unpunished rewards session” value (male Long Evans rats) was “no effect observed”. For the same compound, the “activity during punished conflict rewards session” value (male Long Evans rats; compared to vehicle) was “significantly increased”, the “decrease in immobility time” value (BALB/c mice [4]) was “comparable to that observed with either Fluoxetine or Desipramine” and the “effect on MK-801-induced amnesia” value (BALB/c mice [5]; IP) was “dose-dependently prevented”. The anti-amnesic dose (BALB/c mice [5]; MK-801 model) was 0.5 mg/kg, the “effect on scopolamine-induced amnesia (time in platform quadrant)” value (BALB/c mice [6]) was “effectively reversed” and the “effect on deficit in novel object recognition” value (male BALB/c mice) was “partially reverse”. For the same compound, the “optimal dose in restoration of PPI” value (male SHK mice) was 0.1 to 0.5 mg/kg, the “effect on apomorphine-induced disruption of PPI” value (male SHK mice; apomorphine 20 mg/kg, Haloperidol 1 mg/kg) was “effective in reversing” and the toxic effects (Wistar rats; 5 mg/kg PO daily) was “severe hepatotoxic and moderate cardiotoxic effects”. The toxic effects (Wistar rats; 0.25 and 0.5 mg/kg PO daily) was “substantially less noticeable”, the signs of toxicity [7] was “did not show any signs of toxicity” and the IC50 (hNav1.5) was 2.4 µM. For the same compound, the inhibition at 31.6 µM (hNav1.5; [13]) was 97%, the IC50 (hKvLQT1-hminK (IKs)) was 22.5 µM and the inhibition at 31.6 µM (hKvLQT1-hminK (IKs); [13]) was 55%. For the same compound, the “mutagenicity (reverse mutation rate)” value [8] was “produced no mutagenesis”, the sleepiness (healthy volunteers; 20 mg, 8 volunteers per group) was 3 volunteers and the adverse effects (healthy volunteers; 20 mg, first half of the day) was “some adverse effects were detected in five volunteers”. For the same compound, the “blood pressure, one person” value (healthy volunteers; 20 mg, 141/88 before to 157/87 (2 h–4 h) and 155/77 (6 h–7.5 h)) was “transient increase in systolic pressure”, the “QT interval in ECG” value (healthy volunteers; 2, 4, 10, 20 mg single PO dose) was “No QT interval prolongation” and the “biochemical and clinical parameters of blood and urine” value (healthy volunteers; all dose groups) was “in a normal range”. The tolerability (healthy volunteers; orally, doses of up to 20 mg daily) was “well tolerated”, the AUC ([9]; 2 mg) was 0.0946 ± 0.0268 ng·h/mL and the Cmax ([9]; 2 mg) was 0.00579 ± 0.0029 ng/mL. It also gave a half-life ([9]; 2 mg) of 14.1 ± 10.2 h, an AUC ([9]; 4 mg) of 0.211 ± 0.0862 ng·h/mL and a half-life ([9]; 4 mg) of 8.15 ± 2.23 h. For the same compound, the AUC ([9]; 10 mg) was 0.462 ± 0.207 ng·h/mL, the Cmax ([9]; 10 mg) was 0.0537 ± 0.0318 ng/mL and the half-life ([9]; 10 mg) was 10.2 ± 2.55 h. For the same compound, the AUC ([9]; 20 mg) was 0.843 ± 0.333 ng·h/mL, the Cmax ([9]; 20 mg) was 0.0841 ± 0.0462 ng/mL and the half-life ([9]; 20 mg) was 8.18 ± 2.09 h. It also gave a Tmax ([9]; male) of roughly 1 h and a half-life ([9]; male) of 8 to 14 h.
